Data as given in PMC5812400 (ESMO Open, 2018).

Tested on: adult patients with advanced non-haematological malignancies
Test: DLT and MTD/RP2D determination, phase I dose escalation of milled TAK-228
Type: in vivo, human
Details: for Maximum tolerated dose (MTD) / Recommended phase II dose (RP2D): milled
In short: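 Open-label dose escalation at four US sites with milled oral capsules, fasted, in 28-day cycles. Arms: QD days 1–28 (start 4 mg); QD days 2–4, 9–11, 16–18, 23–25 (start 6 mg) with IV taxane 80 mg/m2 on days 1, 8 and 15, ~24 h before dosing; QW days 1, 8, 15, 22 (start 20 mg). DLT: drug-related AE preventing further escalation. MTD: dose giving ≤1 DLT in cycle 1. DLT-evaluable: ≥75% of planned cycle 1 doses, or stopped earlier for a drug-related AE.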

CC(C)n1nc(-c2ccc3oc(N)nc3c2)c2c(N)ncnc21 [TAK-228, Sapanisertib] was tested, and the “Patients with DLT” value (QD 3 mg, 10 patients, grade 3 thrombocytopaenia) was “one patient experienced a DLT”, the “DLT-evaluable patients with at least one DLT” value (QD 4 mg) was 3/6 and the “Patients with DLT” value (QW 20 mg) was “none of the six patients”. The “Patients with DLT” value (QW 30 mg, cohort expanded to 12 patients, grade 3 adverse drug reaction) was 1 patient, the “Patients with DLT” value (QW 30 mg, initial six DLT-evaluable patients) was “none experiencing DLTs” and the “Maximum tolerated dose (MTD)” value (QD 3 days/week in combination with paclitaxel 80 mg/m^2) was 6 mg. For the same compound, the “Recommended phase II dose (RP2D)” value (in combination with paclitaxel 80 mg/m^2) was 4 mg, the “Maximum tolerated dose (MTD)” value (single-agent QD) was 3 mg and the “Recommended phase II dose (RP2D)” value (single-agent QD) was 3 mg. The “Maximum tolerated dose (MTD)” value (single-agent QW) was 30 mg and the “Recommended phase II dose (RP2D)” value (single-agent QW) was 30 mg.
